WT yeast gro inh = growth inhibition of WT yeast, mitochondrial fusion screen | mitochondrial fusion phenotypic screen, WT strain | inhibition, % at 10 µM | actives 2.1% (n = 190,000); in the data active = inhibition above about 58%; tested in S. cerevisiae
Yeast lifespan up = extends the lifespan of yeast; actives 0.68% (n = 130,000); S. cerevisiae growth with nicotinamide, OD615; deaD strain in restrictive glucose medium; AID 775; inhibition of the nicotinamide effect, % at 10 µM;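 active = inhibition above a set limit, placed 3 SD over the median of all compounds, cut at about 26% in these data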
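Assay system: engineered S. cerevisiae DeaD replicative-lifespan strain, galactose-grown log-phase cells; medium: restrictive CSMM-D dextrose medium; also added: nicotinamide, 1.5 mM, co-present with compound; schedule: 48 h compound exposure at 30 °C, humidified; detection: absorbance at 615 nm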
BB579 growth dn = chemicals that inhibit yeast BB579 growth in restrictive medium (lifespan-shortening candidates) | S. cerevisiae BB579 growth, OD615, 48 h | inhibition, % at 10 µM | actives 0.51% (n = 140,000);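 active = inhibition above a set limit, 3 SD over the mean compound inhibition, cut at about 44% in these data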
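System: Saccharomyces cerevisiae DeaD strain BB579, replicative lifespan model yeast | Buffer or medium: Restrictive glucose-based CSMM-D medium | Times: 4 h preincubation and 48 h exposure at 30 °C | Detection: OD615 turbidity measurement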
KCC2 mod = modulates chloride dependent transport by human KCC2; Q9H2X9; KCC2 cells, thallium flux FluoZin-2 fluorescence; B-score of Tl+ flux slope (higher = more flux/activation; lower = inhibition) at 10 µM; actives 2.2% (n = 190,000);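 active = thallium flux slope and its plate-corrected score both differing from the plate sample mean at a set confidence after two filtering rounds, in either direction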;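 note: slope of fluorescence scaled to starting intensity during 10 to 20 s after thallium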
RAM inhibit = blocks the yeast RAM network; S. cerevisiae dse1pr::URA3 reporter, 5-FOA growth OD615, 2 d; analog-sensitive cbk1-as2 kinase mutant strain; inhibition, % at 50 µM; actives 1.8% (n = 190,000);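 active = inhibition above a set limit, 3 SD over mean compound inhibition, cut at about 8.4% in these data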;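 note: inhibition rescues growth on 5-FOA so higher OD means more RAM inhibition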
Hits are given with their value; 0 = inactive; - = no result shown. This is a sample that favours compounds with a hit; in the whole collection about 5.5% have one here.

SMILES	WT yeast gro inh	Yeast lifespan up	BB579 growth dn	KCC2 mod	RAM inhibit
COC(=O)c1c(NS(=O)(=O)c2ccc(C)cc2)sc2c1CCC(C)C2 (configuration not stated)	0	-	0	16	0
CC(C)C1COC(c2cccn2Cc2ccccc2Cl)=N1 (configuration not stated)	65	-	-	0	0
NC(=O)c1ccc(NC(=O)CSc2nnc(-c3ccccn3)n2N)cc1	0	-	-	0	0
Cc1ccc(C)c(N2CC(C(=O)O)CC2=O)c1 (configuration not stated)	0	-	-	0	0
COc1ccccc1S(=O)(=O)CC(O)COc1ccc(F)cc1Cl (configuration not stated)	0	-	-	0	0
Cc1cc(NCCN2CCOCC2)n2ncc(-c3ccccc3)c2n1	0	42	0	-	0
CC(C)C(C)(C#N)NC(=O)CSc1ncnc2sc(-c3ccccc3)cc12 (configuration not stated)	0	0	0	-3.6	0
Cc1cc(C)n(CC(O)CN2c3ccccc3Sc3ccccc32)n1 (configuration not stated)	73	0	0	-	0
C=CCn1c(COc2ccccc2F)nnc1SCC(=O)c1c[nH]c2ccccc12	0	0	0	0	0
Nc1[nH]nc2c1NN(c1ccc(Cl)cc1Cl)N2	0	0	0	0	0
CCN(CC)S(=O)(=O)c1ccc(C(=O)OCCN2C(=O)c3cccc4c(N5CCOCC5)ccc(c34)C2=O)cc1	0	0	0	0	10
O=C(NC1=C(Nc2ccc(Cl)cc2)C(=O)c2ccccc2C1=O)c1ccccc1	79	0	0	0	0
Clc1cccc(Cl)c1Cn1cnc2c(N3CCCCCC3)ncnc21	75	0	0	0	0
C[n+]1c2n(c3ccccc31)N=C(c1cc(C(C)(C)C)c(O)c(C(C)(C)C)c1)CS2	76	-	-	0	0
CNC(=S)N(Cc1ccc(OC)cc1)C1CC(=O)N(c2ccc(C(=O)OC)cc2)C1=O (configuration not stated)	0	0	0	0	0
Cc1ccc(C2CCN(C(=S)Nc3cccc(C)c3)C2)cc1 (configuration not stated)	78	-	-	0	0
c1ccc(OCCCCn2cnc3ccccc32)cc1	0	0	0	0	0
C=CCNC(=S)N(C1CCCCC1)C1CCCCC1	72	-	-	0	0
CCn1c(SCC(=O)N/N=C/c2ccccc2OCC(=O)O)nnc1-c1ccc(C)cc1	-	-	-	0	-
O=C(Nc1ccc(Cl)cn1)C1C(c2ccccc2)C1(Cl)Cl (configuration not stated)	71	-	-	0	0
Cc1cccc(C)c1N=Cc1c(O)n(-c2nccs2)c(=O)c2ccccc12	0	33	0	0	0
CCn1c2ccccc2c2nc3cc(OC)c(OC)cc3nc21	0	0	0	-	9.3
CN(C(=O)Nc1ccc(Cl)c(Cl)c1)c1ccccc1C(=O)O	72	0	0	0	0
CC(C)(C)c1ncc(S(=O)(=O)c2ccc(C(F)(F)F)cn2)c(N)n1	-	-	-	0	-
O=[N+]([O-])c1cccc(-c2cc3cccc[n+]3cc2-c2cccc([N+](=O)[O-])c2)c1	0	0	0	0	0
SMILES	WT yeast gro inh	Yeast lifespan up	BB579 growth dn	KCC2 mod	RAM inhibit
O=C(Nc1nc(-c2cccs2)c(-c2cccs2)s1)C1CCCC1	72	0	0	0	0
CCOc1ccc(-n2c(C)cc(C(=O)NS(=O)(=O)c3ccc(C)cc3)c2C)cc1	0	0	0	0	0
CCCCCCn1c(=O)c(Cc2ccccc2)c(O)c2ccccc21	0	-	-	0	0
Oc1c(Br)cc(Cl)cc1C=Nc1ccccc1Br	0	0	65	0	0
Cc1ccc(C(=O)c2c[nH]c(C(=O)NCc3cccnc3)c2)cc1	0	0	0	0	0
CC(=O)OCC1(C)CN(c2ccccc2)NC1=O (configuration not stated)	0	-	-	0	0
Cc1ccc2nc(N/N=C/c3ccccc3F)nc(-c3ccccc3)c2c1	64	0	0	0	0
COC(=O)c1sc(N2C(=O)C(=O)/C(=C(/O)c3ccccc3)C2c2ccco2)nc1C (configuration not stated)	0	0	0	0	0
CN(C1CCCC1)C1CCN(C(=S)Nc2cc(F)cc(F)c2)CC1	0	-	-	0	0
O=C(CSc1ccc2ccccc2n1)N1CCC(c2noc3ccc(F)cc23)CC1	0	-	0	0	0
CCCCCCCCCS(=O)(=O)N/N=C/c1cccc([N+](=O)[O-])c1	88	0	0	-	8.7
O=C(Nc1cccc(C(F)(F)F)c1)n1cc(-c2ccccn2)c(N2CCOCC2)n1	77	-	-	0	0
O=C(N/N=C\c1cccc([N+](=O)[O-])c1O)C1COc2ccccc2O1 (configuration not stated)	0	0	64	0	0
Cc1ccc(-n2c(C)cc(C(=O)COC(=O)c3ccc[nH]c3=O)c2C)cc1C	0	0	99	0	0
Cc1ccc(S(=O)(=O)N/N=C/c2cccc([N+](=O)[O-])c2)cc1	0	0	0	0	0
O=C(c1ccccc1)c1nn(-c2ccc(Cl)cc2)c(=O)cc1C(F)(F)F	0	32	0	0	0
Cc1cc(/C=C\c2ccccc2)nc2ccccc12	71	-	-	0	0
CC(C)(C)[C@H]1C=C(C(=O)N2CCN(Cc3ccc4c(c3)OCO4)CC2)O[C@@H](OCc2ccc(CO)cc2)C1	97	-	-	0	0
Cc1ccc(NC(=O)Cn2cc(S(=O)(=O)c3ccc(F)cc3)c(=O)c3cc(F)ccc32)cc1	0	0	0	0	8.5
CC(=O)NS(=O)(=O)c1ccc(NC(=O)c2oc3c(Cl)cccc3c2C)cc1	-	-	-	0	-
CC(C)(C)c1ccc(S(=O)(=O)N2CCC(c3nc4ccc(Cl)cc4[nH]3)CC2)cc1	69	-	0	0	0
CCn1c(SCc2nc3ccccc3s2)nnc1-c1ccccc1	0	0	0	0	0
Cc1ccc2c(CC(=O)OC(C)C(=O)NCc3ccc4c(c3)OCO4)coc2c1 (configuration not stated)	0	0	0	0	0
O=C(CCN1CCCCCC1)Nc1ccc(F)cc1	0	64	0	0	0
CCC(=O)Nc1sc(Cc2ccccc2)c(C)c1C(N)=O	74	-	-	0	0
SMILES	WT yeast gro inh	Yeast lifespan up	BB579 growth dn	KCC2 mod	RAM inhibit
O=C(CCCc1nc2ccccc2s1)NCc1ccccc1	0	0	0	0	0
O=C(CCS(=O)(=O)Cc1ccccc1F)NCc1ccccc1Cl	0	-	-	0	0
Cn1cccc1/C=N/NC(=O)CSc1nc2ccccc2[nH]1	-	-	-	0	-
O=C(NCc1ccc2c(c1)OCO2)c1ccc(CSCc2ccccc2Cl)o1	0	0	0	0	11
COC(=O)/C(=C/c1c[nH]c2ccccc12)[N+](=O)[O-]	0	26	0	0	0
COC(=O)/C(=C/c1cn(C)c2ccccc12)[N+](=O)[O-]	0	74	0	0	0
C=CCOc1c(Br)cc(CNn2nnnc2N)cc1OC	0	0	0	0	0
C=CCn1c(=O)/c(=C2/Sc3cc(OC)ccc3N2C)s/c1=C1\C(=O)N(CC)C(=S)N1C	0	-	-	-	11

Screening data deposited in PubChem by several laboratories.
